pIC50: −log10 of the molar value. Calls of active or inactive are those of the source. No cut-off for these calls is given here.
What was measured:
[1] = test system: NCI-H460; assay: Cytotoxicity against human NCI-H460 cells assessed as growth inhibition after 72 hrs by sulforhodamine B assay; type: functional, cell-based; conditions: NCI-H460, 72 h
Outline: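 Log-phase NCI-H460 cells seeded, drug added 24 h later, exposed 72 h. Survival read by sulforhodamine B staining. IC50 fitted by curve analysis as the concentration halving cell number relative to untreated controls.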

[2] = biological target: Heat shock protein HSP 90-alpha (Homo sapiens, UniProt P07900); assay: Displacement of GM-FTC from Hsp90-alpha (unknown origin) after 4 hrs by fluorescence polarization assay
[3] = test system: K562; assay: Cell cycle arrest in human K562 cells assessed as accumulation at G1 phase at 10 uM after 24 hrs by propidium iodide staining-based flow cytometric analysis; type: functional
Outline: (§1)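 K562 cells exposed for 24 h, then washed once in ice-cold PBS. Resuspended at 1×10^6 cells/mL in a hypotonic solution of propidium iodide in 0.1% sodium citrate with 0.03% (v/v) Nonidet P-40 for 30 min. Filtered through nylon cloth, then single-parameter DNA fluorescence histograms read by flow cytometry. Cell-cycle phase distribution obtained by modelling, with untreated cells as control.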

[4] = test system: K562; assay: Cell cycle arrest in human K562 cells assessed as reduction of S phase fraction at 10 uM after 24 hrs by propidium iodide staining-based flow cytometric analysis; type: functional; outline: as §1
[5] = test system: K562; assay: Induction of apoptosis in human K562 cells assessed as hypoploid nuclei accumulated in sub-G0-G1 phase after 72 hrs by propidium iodide staining-based fluorescence microscopic analysis; conditions: K562, 72 h
[6] = test system: K562; assay: Cytotoxicity against human K562 cells assessed as growth inhibition after 72 hrs by trypan blue exclusion assay; type: functional, cell-based; conditions: for pIC50: K562, 72 h
Outline: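 K562 cells, 2×10^5 per well in 1 mL complete medium, exposed to a range of drug concentrations. Cells stained with trypan blue and counted on a hemocytometer; dye-uptaking cells scored nonviable. Viable count expressed as percent of control proliferation; IC50 is the concentration giving 50% growth inhibition. Methods give 48 h incubation, table footnote 72 h exposure.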

[7] = test system: K562; assay: Cell cycle arrest in human K562 cells assessed as accumulation at G1 phase at 75 uM after 24 hrs by propidium iodide staining-based flow cytometric analysis; type: functional; outline: as §1
[8] = test system: K562; assay: Cell cycle arrest in human K562 cells assessed as reduction of S phase fraction at 75 uM after 24 hrs by propidium iodide staining-based flow cytometric analysis; type: functional; outline: as §1
[9] = test system: K562; assay: Cell cycle arrest in human K562 cells assessed as accumulation at G1 phase at 1 uM after 24 hrs by propidium iodide staining-based flow cytometric analysis; type: functional; outline: as §1
[10] = test system: K562; assay: Cell cycle arrest in human K562 cells assessed as reduction of S phase fraction at 1 uM after 24 hrs by propidium iodide staining-based flow cytometric analysis; type: functional; outline: as §1

SMILES | pIC50 [1] | pIC50 [2] | other results
CCOC(=O)c1noc2c1CN(C(=O)c1cc(Cl)c(O)cc1O)CC2 | < 4.70 | 6.80 | –
COC(=O)c1noc2c1CN(C(C)=O)CC2 | < 6.00 | < 4.00 | –
CC(C)c1cc(C(=O)N2CCc3onc(C(=O)NCCCl)c3C2)c(O)cc1O | 6.70 | 7.47 | –
CCNC(=O)c1noc2c1CN(C(=O)c1cc(C(C)C)c(O)cc1O)CC2 | 6.35 | 7.54 | Activity [3]: Active; Activity [4]: Active; AC50 [5]: 5400 nM; growth inhibition (GI) [6]: Dose-dependent effect; pIC50 [6]: 6.14
CCNC(=O)c1noc2c1CN(C(=O)Nc1cc(C(C)C)c(O)cc1O)CC2 | < 6.00 | < 4.00 | –
CCNC(=O)c1noc2c1CN(C(=O)c1cc(C(C)C)c(OC(C)=O)cc1OC(C)=O)CC2 | 6.64 | – | –
CCNC(=O)c1noc2c1CN(Cc1cc(Cl)c(O)cc1O)CC2 | < 4.70 | 5.85 | –
CCOC(=O)c1noc2c1CN(C(=O)c1cc(C(C)C)c(O)cc1O)CC2 | 6.06 | 7.00 | –
CCNC(=O)c1noc2c1CN(C(=O)c1cc(Cl)c(O)cc1O)CC2 | 5.01 | 6.96 | Activity [7]: Active; AC50 [5]: > 100000 nM; growth inhibition (GI) [6]: Dose-dependent effect; pIC50 [6]: 4.49; Activity [8]: Active
C=CCNC1=C2C[C@@H](C)C[C@H](OC)[C@H](O)[C@@H](C)/C=C(\C)[C@H](OC(N)=O)[C@@H](OC)/C=C\C=C(/C)C(=O)NC(=CC1=O)C2=O [TANESPIMYCIN] | – | – | AC50 [5]: 3100 nM; pIC50 [6]: 6.82; Activity [9]: Active; Activity [10]: Active
CCNC(=O)c1noc2c1CN(C(=O)Nc1cc(Cl)c(O)cc1O)CC2 | < 6.00 | < 4.00 | –
CC(C)c1cc(C(=O)N2CCc3onc(C(=O)NCCN4CCOCC4)c3C2)c(O)cc1O | 6.72 | 7.27 | –
CC(C)c1cc(C(=O)N2CCc3onc(C(=O)NC4CCCC4)c3C2)c(O)cc1O | 6.05 | 7.17 | –
CCNC(=O)c1noc2c1CN(C(=O)c1ccc(O)cc1O)CC2 | < 4.70 | 5.92 | –
CCOC(=O)c1noc2c1CN(C(=O)c1ccc(O)cc1O)CC2 | < 4.70 | 5.41 | –

Source: ChEMBL document CHEMBL3232879, “4,5,6,7-Tetrahydro-isoxazolo-[4,5-c]-pyridines as a new class of cytotoxic Hsp90 inhibitors” (Eur J Med Chem, 2014)
